Experimental data reported in ChEMBL document CHEMBL4813976, “Rational drug design of benzothiazole-based derivatives as potent signal transducer and activator of transcription 3 (STAT3) signaling pathway inhibitors” (Eur J Med Chem, 2021).
Calls of active or inactive are those of the source. The calls are words filed in the database; no cut-off is given here.

Columns and labels:
MDA-MB-453 = test: Antiproliferative activity against human MDA-MB-453 cells expressing low levels of STAT3 assessed as inhibition of cell growth incubated for 72 hrs by MTT assay; type: functional, cell-based; conditions: MDA-MB-453, 72 h
How it was run: (§1)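 MTT proliferation assay on MCF-7 and MDA-MB-453 cells; IC50 given as mean ± SD of at least two independent experiments.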

MDA-MB-468 [1] = test: Induction of cell cycle arrest in human MDA-MB-468 cells assessed as increase in accumulation at G2/M phase after 48 hrs by PI/RNase staining based flow cytometry; type: functional; conditions: dose 1.25-5 µM
How it was run: (§2)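 Cells were seeded overnight, then exposed to DMSO or increasing compound concentrations for 48 h. They were fixed in ice-cold 80% ethanol overnight, stained with PI containing RNase for 30 min at 37 °C, and analysed by flow cytometry.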

[2] = molecular target: T1, Signal transducer and activator of transcription 3 (Homo sapiens, UniProt P40763); test: Inhibition of STAT3 phosphorylation at Ser727 residue in human MDA-MB-468 cells measured after 24 hrs by Western blot analysis; type: cell-based; conditions: dose 1.25-5 µM
How it was run: (§3)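 Cells were treated for 24 h, then lysed in hot 2% SDS with boiling, and protein was quantified by BCA. Lysates were run on SDS-PAGE, transferred to nitrocellulose and blocked with 3% milk in TBST. Membranes were probed overnight at 4 °C with 1:1000 antibodies to pSTAT3 Tyr705, pSTAT3 Ser727, STAT3, c-Myc, MCL-1, β-actin and GAPDH. Detection used HRP secondaries and ECL.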

[3] = molecular target: T1, Signal transducer and activator of transcription 3; test: Displacement of 5'-FAM-GpYLPQTV-NH2 from His-tagged STAT3-SH2 domain (127 to 722 residues) (unknown origin) assessed as binding rate at 100 uM […] by fluorescence polarization assay; conditions: time 90.0 min
[4] = molecular target: T1, Signal transducer and activator of transcription 3; test: Inhibition of STAT3 in human HEL cells expressing JAK2 V617F mutant cells assessed as downregulation of c-Myc protein expression at 1.25 to 5 uM incubated for 24 hrs by western blot analysis; type: cell-based; conditions: dose 1.25-5 µM; how it was run: as §3
HEL [5] = test: Induction of apoptosis in human HEL cells expressing JAK2 V617F mutant cells at 1.25 to 5 uM measured after 48 hrs by AnnexinV-FITC/PI staining based flow cytometry analysis; type: functional, cell-based; conditions: dose 1.25-5 µM
How it was run: (§4)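 Cells were seeded overnight, then exposed to DMSO or compound for 48 h. They were washed twice in PBS and resuspended in binding buffer with Annexin V-FITC and propidium iodide. After 15 min at room temperature in the dark, cells were analysed by flow cytometry; data are representative of three independent experiments.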

[6] = molecular target: T1, Signal transducer and activator of transcription 3; test: Binding affinity to His-tagged STAT3-SH2 domain (127 to 722 residues) (unknown origin) by surface plasmon resonance analysis
How it was run: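 SPR on a Biacore T200 with STAT3 SH2 domain. Analytes were run as concentration series, and KD was taken as the equilibrium constant.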

[7] = molecular target: T1, Signal transducer and activator of transcription 3; test: Inhibition of STAT3 phosphorylation at Ser727 residue in human HEL cells expressing JAK2 V617F mutant measured after 24 hrs by Western blot analysis; type: cell-based; conditions: dose 1.25-5 µM; how it was run: as §3
MDA-MB-468 [8] = test: Antiproliferative activity against human MDA-MB-468 cells overexpressing STAT3 assessed as inhibition of cell growth incubated for 72 hrs by MTT assay; type: functional, cell-based; conditions: MDA-MB-468, 72 h
How it was run: (§5)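 MTT proliferation assay; MDA-MB-468 grown in DMEM/F-12 and HEL in high-glucose DMEM, each with 10% FBS and penicillin/streptomycin, at 37 °C under 5% CO₂. IC50 given as mean ± SD of at least three independent experiments.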

[9] = molecular target: T1, Signal transducer and activator of transcription 3; test: Inhibition of IL-6 induced STAT3 transcriptional activity in human HepG2 cells incubated for 1 hr followed by stimulation with IL-6 for 5.5 hrs by luciferase reporter gene assay; type: cell-based
How it was run: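 STAT3-dependent luciferase reporter assay in HepG2 cells with IL-6 stimulation; IC50 given as mean ± SD of at least three independent experiments.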

MCF7 = test: Antiproliferative activity against human MCF7 cells expressing low levels of STAT3 assessed as inhibition of cell growth incubated for 72 hrs by MTT assay; type: functional, cell-based; conditions: MCF7, 72 h; how it was run: as §1
[10] = molecular target: T1, Signal transducer and activator of transcription 3; test: Displacement of 5'-FAM-GpYLPQTV-NH2 from His-tagged STAT3-SH2 domain (127 to 722 residues) (unknown origin) assessed as binding rate at 20 uM […] by fluorescence polarization assay; conditions: time 90.0 min
[11] = molecular target: T1, Signal transducer and activator of transcription 3; test: Inhibition of STAT3 phosphorylation at Tyr705 residue in human HEL cells expressing JAK2 V617F mutant measured after 24 hrs by Western blot analysis; type: cell-based; conditions: dose 1.25-5 µM; how it was run: as §3
HEL [12] = test: Antiproliferative activity against human HEL cells harboring JAK2 V617F mutant assessed as inhibition of cell growth incubated for 72 hrs by MTT assay; type: functional, cell-based; how it was run: as §5
[13] = molecular target: Receptor tyrosine-protein kinase erbB-2 (Homo sapiens) (UniProt P04626); test: Inhibition of ERBB2 (unknown origin) at 1 uM by ELISA
[14] = molecular target: T1, Signal transducer and activator of transcription 3; test: Inhibition of STAT3 in human MDA-MB-468 cells assessed as downregulation of c-Myc protein expression at 1.25 to 5 uM incubated for 24 hrs by western blot analysis; type: cell-based; conditions: dose 1.25-5 µM; how it was run: as §3
MDA-MB-468 [15] = test: Induction of apoptosis in human MDA-MB-468 cells at 1.25 to 5 uM measured after 48 hrs by AnnexinV-FITC/PI staining based flow cytometry analysis; type: functional, cell-based; conditions: dose 1.25-5 µM; how it was run: as §4
[16] = molecular target: Receptor tyrosine-protein kinase erbB-4 (Homo sapiens) (UniProt Q15303); test: Inhibition of ERBB4 (unknown origin) at 1 uM by ELISA
[17] = molecular target: T1, Signal transducer and activator of transcription 3; test: Inhibition of STAT3 in human HEL cells expressing JAK2 V617F mutant cells assessed as downregulation of MCL-1 protein expression at 1.25 to 5 uM incubated for 24 hrs by western blot analysis; type: cell-based; conditions: dose 1.25-5 µM; how it was run: as §3
[18] = molecular target: T1, Signal transducer and activator of transcription 3; test: Displacement of 5'-FAM-GpYLPQTV-NH2 from His-tagged STAT3-SH2 domain (127 to 722 residues) (unknown origin) assessed as binding rate at 50 uM […] by fluorescence polarization assay; conditions: time 90.0 min
HEL [19] = test: Induction of cell cycle arrest in human HEL cells expressing JAK2 V617F mutant cells assessed as increase in accumulation at G2/M phase after 48 hrs by PI/RNase staining based flow cytometry; type: functional; conditions: dose 1.25-5 µM; how it was run: as §2
MDA-MB-468 [20] = test: Effect on STAT3 expression in human MDA-MB-468 cells at 1.25 to 5 uM measured after 24 hrs by Western blot analysis; type: functional, cell-based; conditions: dose 1.25-5 µM; how it was run: as §3
[21] = molecular target: Vascular endothelial growth factor receptor 1 (Homo sapiens) (UniProt P17948); test: Inhibition of VEGFR1 (unknown origin) at 1 uM by ELISA
HEL [22] = test: Induction of cell cycle arrest in human HEL cells expressing JAK2 V617F mutant cells assessed as decrease in accumulation at G1 phase after 48 hrs by PI/RNase staining based flow cytometry; type: functional; conditions: dose 1.25-5 µM; how it was run: as §2
[23] = molecular target: Platelet-derived growth factor receptor beta (Homo sapiens) (UniProt P09619); test: Inhibition of PDGFRbeta (unknown origin) at 1 uM by ELISA
MDA-MB-468 [24] = test: Induction of cell cycle arrest in human MDA-MB-468 cells assessed as decrease in accumulation at G1 phase after 48 hrs by PI/RNase staining based flow cytometry; type: functional; conditions: dose 1.25-5 µM; how it was run: as §2
[25] = molecular target: Insulin-like growth factor 1 receptor (Homo sapiens) (UniProt P08069); test: Inhibition of IGF1R (unknown origin) at 1 uM by ELISA
[26] = molecular target: T1, Signal transducer and activator of transcription 3; test: Inhibition of STAT3 in human MDA-MB-468 cells assessed as downregulation of MCL-1 protein expression at 1.25 to 5 uM incubated for 24 hrs by western blot analysis; type: cell-based; conditions: dose 1.25-5 µM; how it was run: as §3
HEL [27] = test: Effect on STAT3 expression in human HEL cells expressing JAK2 V617F mutant at 1.25 to 5 uM measured after 24 hrs by Western blot analysis; type: functional, cell-based; conditions: dose 1.25-5 µM; how it was run: as §3
[28] = molecular target: T1, Signal transducer and activator of transcription 3; test: Inhibition of STAT3 phosphorylation at Tyr705 residue in human MDA-MB-468 cells measured after 24 hrs by Western blot analysis; type: cell-based; conditions: dose 1.25-5 µM; how it was run: as §3

T1 sequence (P40763 whole entry): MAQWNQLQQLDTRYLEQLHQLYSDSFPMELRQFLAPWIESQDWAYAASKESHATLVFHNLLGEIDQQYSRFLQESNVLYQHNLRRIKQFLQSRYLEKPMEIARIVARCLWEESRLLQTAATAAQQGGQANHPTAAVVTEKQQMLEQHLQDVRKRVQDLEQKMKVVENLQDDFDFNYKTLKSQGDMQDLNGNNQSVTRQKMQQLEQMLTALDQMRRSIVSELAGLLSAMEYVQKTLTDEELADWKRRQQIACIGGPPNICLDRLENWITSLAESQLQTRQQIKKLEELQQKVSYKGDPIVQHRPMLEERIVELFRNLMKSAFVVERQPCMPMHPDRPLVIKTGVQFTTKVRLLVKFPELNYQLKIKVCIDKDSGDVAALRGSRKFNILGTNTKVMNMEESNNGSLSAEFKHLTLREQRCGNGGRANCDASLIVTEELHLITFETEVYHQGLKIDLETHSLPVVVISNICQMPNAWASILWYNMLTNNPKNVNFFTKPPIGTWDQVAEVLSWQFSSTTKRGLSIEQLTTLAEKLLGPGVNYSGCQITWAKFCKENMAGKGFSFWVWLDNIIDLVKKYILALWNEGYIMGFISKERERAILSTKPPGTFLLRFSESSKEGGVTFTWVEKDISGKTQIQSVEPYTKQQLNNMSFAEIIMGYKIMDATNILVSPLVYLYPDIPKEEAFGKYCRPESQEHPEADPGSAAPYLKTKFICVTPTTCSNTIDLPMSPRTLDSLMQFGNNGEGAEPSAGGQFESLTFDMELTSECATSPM
Insulin-like growth factor 1 receptor (Homo sapiens), sequence (P08069 31-736 limits assumed): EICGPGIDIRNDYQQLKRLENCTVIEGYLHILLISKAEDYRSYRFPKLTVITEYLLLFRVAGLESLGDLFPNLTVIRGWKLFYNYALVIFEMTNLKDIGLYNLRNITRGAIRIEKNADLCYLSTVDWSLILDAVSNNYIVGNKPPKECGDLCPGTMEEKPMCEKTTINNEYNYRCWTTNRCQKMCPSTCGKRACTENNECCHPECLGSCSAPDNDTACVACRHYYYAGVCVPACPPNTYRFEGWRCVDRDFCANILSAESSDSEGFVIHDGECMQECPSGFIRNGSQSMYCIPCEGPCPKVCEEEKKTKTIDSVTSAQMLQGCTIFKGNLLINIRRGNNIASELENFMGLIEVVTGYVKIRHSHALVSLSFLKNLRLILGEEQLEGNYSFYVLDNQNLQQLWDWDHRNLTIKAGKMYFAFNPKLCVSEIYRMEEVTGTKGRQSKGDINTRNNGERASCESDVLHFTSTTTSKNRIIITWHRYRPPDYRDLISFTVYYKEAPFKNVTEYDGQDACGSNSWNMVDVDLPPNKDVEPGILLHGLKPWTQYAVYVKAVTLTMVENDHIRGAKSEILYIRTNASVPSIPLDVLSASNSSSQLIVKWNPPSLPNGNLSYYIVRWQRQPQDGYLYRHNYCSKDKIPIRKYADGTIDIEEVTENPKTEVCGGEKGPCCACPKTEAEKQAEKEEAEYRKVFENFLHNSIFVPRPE
Insulin-like growth factor 1 receptor (Homo sapiens), sequence (P08069 741-1367 limits assumed): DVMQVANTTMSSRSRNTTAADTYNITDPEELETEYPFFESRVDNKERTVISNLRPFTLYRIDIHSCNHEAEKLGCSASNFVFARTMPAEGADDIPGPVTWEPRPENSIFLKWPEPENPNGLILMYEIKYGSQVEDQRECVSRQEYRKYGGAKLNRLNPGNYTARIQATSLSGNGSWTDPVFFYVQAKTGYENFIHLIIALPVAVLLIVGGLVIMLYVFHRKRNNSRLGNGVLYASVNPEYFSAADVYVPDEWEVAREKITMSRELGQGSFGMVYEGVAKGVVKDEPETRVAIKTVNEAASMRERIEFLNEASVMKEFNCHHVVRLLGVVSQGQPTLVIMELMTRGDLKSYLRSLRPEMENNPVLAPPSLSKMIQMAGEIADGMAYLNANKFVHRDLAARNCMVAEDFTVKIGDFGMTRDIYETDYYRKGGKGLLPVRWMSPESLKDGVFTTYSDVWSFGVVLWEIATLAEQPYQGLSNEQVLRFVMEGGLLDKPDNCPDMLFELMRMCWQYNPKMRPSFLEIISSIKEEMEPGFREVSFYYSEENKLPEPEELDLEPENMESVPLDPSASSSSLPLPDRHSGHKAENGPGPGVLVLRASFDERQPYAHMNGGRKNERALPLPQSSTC
Vascular endothelial growth factor receptor 1 (Homo sapiens), sequence (P17948 whole entry): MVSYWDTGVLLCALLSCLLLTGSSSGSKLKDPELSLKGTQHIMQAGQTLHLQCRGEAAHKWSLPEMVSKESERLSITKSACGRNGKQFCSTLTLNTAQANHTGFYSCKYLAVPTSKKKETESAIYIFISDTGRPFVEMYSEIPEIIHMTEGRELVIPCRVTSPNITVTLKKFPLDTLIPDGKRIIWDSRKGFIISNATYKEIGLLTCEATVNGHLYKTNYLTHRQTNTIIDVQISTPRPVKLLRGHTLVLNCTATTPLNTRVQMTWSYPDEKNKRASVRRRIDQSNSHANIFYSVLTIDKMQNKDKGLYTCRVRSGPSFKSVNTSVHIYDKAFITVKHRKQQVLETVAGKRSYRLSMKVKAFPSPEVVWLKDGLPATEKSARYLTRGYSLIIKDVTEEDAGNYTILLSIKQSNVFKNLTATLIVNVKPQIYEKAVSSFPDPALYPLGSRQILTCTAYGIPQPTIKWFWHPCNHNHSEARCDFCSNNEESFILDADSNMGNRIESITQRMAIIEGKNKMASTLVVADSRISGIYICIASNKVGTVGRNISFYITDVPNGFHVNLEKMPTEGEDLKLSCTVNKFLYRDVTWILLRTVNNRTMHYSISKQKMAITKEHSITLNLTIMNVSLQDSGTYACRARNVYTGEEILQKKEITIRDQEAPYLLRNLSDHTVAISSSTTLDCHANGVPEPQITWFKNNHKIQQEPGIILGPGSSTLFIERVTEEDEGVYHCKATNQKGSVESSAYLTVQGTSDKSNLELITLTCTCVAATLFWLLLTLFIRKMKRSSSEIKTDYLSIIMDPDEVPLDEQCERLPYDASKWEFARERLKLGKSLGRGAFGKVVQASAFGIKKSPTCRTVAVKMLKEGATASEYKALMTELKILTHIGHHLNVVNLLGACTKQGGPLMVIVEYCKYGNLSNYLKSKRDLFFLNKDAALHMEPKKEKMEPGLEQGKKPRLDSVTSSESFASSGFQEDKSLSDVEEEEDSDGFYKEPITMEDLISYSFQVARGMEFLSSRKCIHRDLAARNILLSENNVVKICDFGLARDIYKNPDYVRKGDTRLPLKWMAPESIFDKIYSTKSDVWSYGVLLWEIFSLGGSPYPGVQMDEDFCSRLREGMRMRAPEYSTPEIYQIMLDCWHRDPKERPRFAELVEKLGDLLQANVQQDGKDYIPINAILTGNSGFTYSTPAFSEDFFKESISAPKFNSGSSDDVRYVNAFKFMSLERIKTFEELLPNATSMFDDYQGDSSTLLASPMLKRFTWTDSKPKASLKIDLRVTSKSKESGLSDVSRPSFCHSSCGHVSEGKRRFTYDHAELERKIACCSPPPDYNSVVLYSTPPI
Platelet-derived growth factor receptor beta (Homo sapiens), sequence (P09619 whole entry): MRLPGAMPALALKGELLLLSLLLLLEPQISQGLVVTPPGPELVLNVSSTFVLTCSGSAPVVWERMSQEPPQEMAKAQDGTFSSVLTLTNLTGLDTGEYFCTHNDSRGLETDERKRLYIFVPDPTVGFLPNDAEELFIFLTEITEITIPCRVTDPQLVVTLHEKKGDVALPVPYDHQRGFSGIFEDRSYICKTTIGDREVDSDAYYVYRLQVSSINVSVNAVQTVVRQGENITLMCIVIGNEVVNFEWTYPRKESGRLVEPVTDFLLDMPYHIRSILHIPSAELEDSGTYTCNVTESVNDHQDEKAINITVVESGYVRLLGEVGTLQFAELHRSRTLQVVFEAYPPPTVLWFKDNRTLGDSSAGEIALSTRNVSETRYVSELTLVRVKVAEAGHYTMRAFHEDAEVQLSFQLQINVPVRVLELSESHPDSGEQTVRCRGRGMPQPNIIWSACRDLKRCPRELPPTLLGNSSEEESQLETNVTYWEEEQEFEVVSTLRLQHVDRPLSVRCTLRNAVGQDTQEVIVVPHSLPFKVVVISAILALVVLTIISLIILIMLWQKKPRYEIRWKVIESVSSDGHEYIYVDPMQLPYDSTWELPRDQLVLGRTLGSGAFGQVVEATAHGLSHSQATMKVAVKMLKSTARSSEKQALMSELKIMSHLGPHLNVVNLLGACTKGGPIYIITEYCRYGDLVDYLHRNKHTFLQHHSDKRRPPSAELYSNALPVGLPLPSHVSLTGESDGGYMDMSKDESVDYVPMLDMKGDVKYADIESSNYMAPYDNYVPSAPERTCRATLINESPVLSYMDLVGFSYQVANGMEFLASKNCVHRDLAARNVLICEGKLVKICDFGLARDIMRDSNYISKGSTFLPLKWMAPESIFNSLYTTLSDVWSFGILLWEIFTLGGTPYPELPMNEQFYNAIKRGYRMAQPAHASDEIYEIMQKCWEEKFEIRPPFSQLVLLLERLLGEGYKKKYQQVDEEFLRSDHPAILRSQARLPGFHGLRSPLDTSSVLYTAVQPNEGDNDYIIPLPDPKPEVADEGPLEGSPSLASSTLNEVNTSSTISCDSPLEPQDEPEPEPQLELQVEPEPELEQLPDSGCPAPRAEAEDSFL

Compound	IC50 (MDA-MB-453) [µM]	Activity (MDA-MB-468 [1])	inhibition [2]	Activity [3] [%]	inhibition [4]	Activity (HEL [5])	Kd [6] [nM]	inhibition [7]	IC50 (MDA-MB-468 [8]) [nM]	IC50 [9] [nM]	IC50 (MCF7) [µM]	Activity [10] [%]	inhibition [11]	IC50 (HEL [12]) [nM]	inhibition [13] [%]	inhibition [14]	Activity (MDA-MB-468 [15])	inhibition [16] [%]	inhibition [17]	Activity [18] [%]	also measured
CCCC(C)Oc1ccc(C(=O)Nc2ccc3nc(SCC(=O)N[C@@H](C)c4ccc(OC)cc4)sc3c2)c(OC)c1C (stereo not given in full)	> 20	Dose-Dependent Effect	Dose-Dependent Effect	< 10	Active	Active	53	Dose-Dependent Effect	250	67	> 20	< 10	Dose-Dependent Effect	1110	9.6	Active	Active	0	Active	< 10	Activity (HEL [19]): Dose-Dependent Effect; Activity (MDA-MB-468 [20]): inactive; inhibition [21]: 0%; Activity (HEL [22]): Dose-Dependent Effect; inhibition [23]: 0%; Activity (MDA-MB-468 [24]): Dose-Dependent Effect; inhibition [25]: 0%; inhibition [26]: Active; Activity (HEL [27]): inactive; inhibition [28]: Dose-Dependent Effect
CCCC(C)Oc1ccc(C(=O)Nc2ccc3nc(SCC(=O)N[C@@H](C)c4ccccc4)sc3c2)c(OC)c1C (stereo not given in full)	> 20	Dose-Dependent Effect	Dose-Dependent Effect	< 10	Active	Active	62.6	Dose-Dependent Effect	1040	160	> 20	< 10	Dose-Dependent Effect	2410	5.2	Active	Active	0	Active	< 10	Activity (HEL [19]): Dose-Dependent Effect; Activity (MDA-MB-468 [20]): inactive; inhibition [21]: 0%; Activity (HEL [22]): Dose-Dependent Effect; inhibition [23]: 0%; Activity (MDA-MB-468 [24]): Dose-Dependent Effect; inhibition [25]: 0%; inhibition [26]: Active; Activity (HEL [27]): inactive; inhibition [28]: Dose-Dependent Effect
